Laboratory results from ChEMBL document CHEMBL1133577, “Design and synthesis of piperazine-based matrix metalloproteinase inhibitors” (J Med Chem, 2000).

Experiments:
[1] = target: Stromelysin-1 (Homo sapiens, UniProt P08254); test: In vitro inhibitory activity against matrix metalloprotease-3 (MMP-3)
[2] = target: Matrix metalloproteinase-9 (Homo sapiens, UniProt P14780); test: In vitro inhibitory activity against matrix metalloprotease-9 (MMP-9)
[3] = target: T1, Matrilysin (Homo sapiens, UniProt P09237); test: In vitro inhibitory activity against matrix metalloprotease-7 (MMP-7)
T1 sequence (P09237 whole entry): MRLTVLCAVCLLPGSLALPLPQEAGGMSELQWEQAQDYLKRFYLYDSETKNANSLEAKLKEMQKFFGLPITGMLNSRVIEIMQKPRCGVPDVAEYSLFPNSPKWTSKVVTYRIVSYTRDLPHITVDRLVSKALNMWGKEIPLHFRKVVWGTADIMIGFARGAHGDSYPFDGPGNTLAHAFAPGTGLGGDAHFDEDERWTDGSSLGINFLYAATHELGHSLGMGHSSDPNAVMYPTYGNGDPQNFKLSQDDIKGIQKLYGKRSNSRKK
How it was run: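 MMP-7 supplied as active enzyme. It was incubated with 8 µM […] in 50 mM Tris-HCl pH 7.5, 10 mM CaCl2, 0.15 M NaCl, 0.05% Brij for 20-30 min at 37 °C with varying inhibitor. The reaction was quenched with 50 mM EDTA and fluorescence read at ex 328/em 393 nm. Activity is expressed as % of uninhibited control, triplicates; IC50 from 4-parameter logistic fit.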

[4] = target: T2, Interstitial collagenase (Homo sapiens, UniProt P03956); test: In vitro inhibitory activity against matrix metalloprotease-1 (MMP-1)
T2 sequence (P03956 whole entry): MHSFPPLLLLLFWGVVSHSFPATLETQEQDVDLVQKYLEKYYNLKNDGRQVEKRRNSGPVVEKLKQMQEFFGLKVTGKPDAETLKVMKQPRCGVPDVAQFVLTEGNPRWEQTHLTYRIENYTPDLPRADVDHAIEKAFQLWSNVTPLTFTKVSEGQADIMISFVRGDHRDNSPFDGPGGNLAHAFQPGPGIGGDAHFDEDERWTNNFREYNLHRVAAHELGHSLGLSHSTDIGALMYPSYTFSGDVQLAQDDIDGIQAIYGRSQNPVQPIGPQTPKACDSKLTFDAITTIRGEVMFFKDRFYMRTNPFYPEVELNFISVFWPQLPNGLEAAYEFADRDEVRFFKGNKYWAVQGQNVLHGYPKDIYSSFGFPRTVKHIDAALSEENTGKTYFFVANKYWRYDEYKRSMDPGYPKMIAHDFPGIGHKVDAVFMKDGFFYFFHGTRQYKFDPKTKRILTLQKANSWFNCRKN

[5] = target: Collagenase 3 (Homo sapiens, UniProt P45452); test: In vitro inhibitory activity against matrix metalloprotease-13 (MMP-13)

Stromelysin-1, sequence (P08254 whole entry): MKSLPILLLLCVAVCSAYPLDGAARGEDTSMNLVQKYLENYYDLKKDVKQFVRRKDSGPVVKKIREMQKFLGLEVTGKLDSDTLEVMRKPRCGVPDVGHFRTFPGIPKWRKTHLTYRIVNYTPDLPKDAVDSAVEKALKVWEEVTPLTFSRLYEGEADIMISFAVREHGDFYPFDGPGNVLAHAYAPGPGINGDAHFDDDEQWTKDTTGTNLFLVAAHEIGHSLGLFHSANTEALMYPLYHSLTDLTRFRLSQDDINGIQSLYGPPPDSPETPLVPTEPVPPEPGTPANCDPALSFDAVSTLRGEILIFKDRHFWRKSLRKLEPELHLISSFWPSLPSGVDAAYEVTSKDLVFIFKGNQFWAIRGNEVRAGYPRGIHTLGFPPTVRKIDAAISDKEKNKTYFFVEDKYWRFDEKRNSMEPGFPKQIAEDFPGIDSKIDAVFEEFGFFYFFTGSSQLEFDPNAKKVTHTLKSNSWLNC
Matrix metalloproteinase-9, sequence (P14780 whole entry): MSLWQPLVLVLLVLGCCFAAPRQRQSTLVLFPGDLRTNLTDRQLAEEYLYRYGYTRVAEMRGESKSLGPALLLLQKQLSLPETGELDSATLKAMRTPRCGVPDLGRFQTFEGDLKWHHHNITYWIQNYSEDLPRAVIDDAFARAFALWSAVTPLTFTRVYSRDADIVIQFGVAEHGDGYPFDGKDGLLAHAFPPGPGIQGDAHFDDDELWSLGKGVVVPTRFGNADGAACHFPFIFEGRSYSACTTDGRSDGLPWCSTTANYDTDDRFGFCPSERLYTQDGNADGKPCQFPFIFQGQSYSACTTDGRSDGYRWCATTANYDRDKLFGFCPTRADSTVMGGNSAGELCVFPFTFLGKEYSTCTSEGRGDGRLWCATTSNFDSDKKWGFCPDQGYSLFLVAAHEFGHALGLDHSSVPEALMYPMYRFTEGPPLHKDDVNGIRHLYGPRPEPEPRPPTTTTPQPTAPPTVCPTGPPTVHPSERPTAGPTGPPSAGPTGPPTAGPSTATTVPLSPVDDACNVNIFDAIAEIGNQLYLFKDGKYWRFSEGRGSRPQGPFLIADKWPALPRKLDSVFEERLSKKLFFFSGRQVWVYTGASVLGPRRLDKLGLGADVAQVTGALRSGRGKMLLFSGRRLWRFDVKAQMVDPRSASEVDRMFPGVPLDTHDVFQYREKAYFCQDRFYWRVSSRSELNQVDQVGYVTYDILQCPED

SMILES | IC50 [1] [nM] | IC50 [2] [nM] | IC50 [3] [nM] | IC50 [4] [nM] | IC50 [5] [nM]
COc1ccc(S(=O)(=O)N2CCN(C(=O)[C@@H](O)C(C)C)CC2C(=O)NO)cc1 (stereo partly specified) | 60 | 4.4 | 1690 | 227 | 1
CCCCCCN(C)C(=O)N1CCN(S(=O)(=O)c2ccc(OC)cc2)C(C(=O)NO)C1 (stereo unspecified) | 4.3 | 6 | 3240 | 71 | 1.9
COc1ccc(S(=O)(=O)N2CCN(S(=O)(=O)c3c(C)noc3C)CC2C(=O)NO)cc1 (stereo unspecified) | 3.2 | 2.4 | 1020 | 54 | 1.3
CCCCCC(=O)N1CCN(S(=O)(=O)c2ccc(OC)cc2)C(C(=O)NO)C1 (stereo unspecified) | 39 | – | 787 | 115 | –
COc1ccc(S(=O)(=O)N2CCN(C(=O)c3ccco3)CC2C(=O)NO)cc1 (stereo unspecified) | 7.5 | 1.6 | 642 | 25 | 2.5
COc1ccc(S(=O)(=O)N2CCN(S(C)(=O)=O)CC2C(=O)NO)cc1 (stereo unspecified) | 3.5 | 0.6 | 483 | 8 | 1
COc1ccc(S(=O)(=O)N2CCN(Cc3ccccc3)CC2C(=O)NO)cc1 (stereo unspecified) | 75 | 7.6 | 14000 | 324 | 8
CCCCCCNC(=O)N1CCN(S(=O)(=O)c2ccc(OC)cc2)C(C(=O)NO)C1 (stereo unspecified) | 28 | 2.6 | 497 | 30 | 1.4
CCCCCCN1CCN(S(=O)(=O)c2ccc(OC)cc2)C(C(=O)NO)C1 (stereo unspecified) | 71 | 17 | 15700 | 996 | 4.2
CCCCCCN(C)C(=O)N1CCN(S(=O)(=O)c2ccc(Br)cc2)C(C(=O)NO)C1 (stereo unspecified) | 175 | 13 | 1200 | 87 | 4.5
COc1ccc(S(=O)(=O)N2CCN(S(=O)(=O)c3ccc(OC)cc3)C(C(=O)NO)C2)cc1 (stereo unspecified) | 13 | 1.2 | 1890 | 60 | 1.3
COc1ccc(S(=O)(=O)N2CCNCC2C(=O)NO)cc1 (stereo unspecified) | – | 6.9 | – | – | –
COc1ccc(S(=O)(=O)N2CCN(C)CC2C(=O)NO)cc1 (stereo unspecified) | 269 | 25 | 10000 | – | 21
COc1ccc(S(=O)(=O)N2CCN(C(N)=O)CC2C(=O)NO)cc1 (stereo unspecified) | 20 | 2.3 | 537 | 115 | 3.6
COc1ccc(S(=O)(=O)N2CCN(C(=O)c3cccnc3)CC2C(=O)NO)cc1 (stereo unspecified) | 184 | 32 | 27700 | 994 | 57
COc1ccc(S(=O)(=O)N2CCN(C(=O)N3CCOCC3)CC2C(=O)NO)cc1 (stereo unspecified) | 124 | 8.3 | 4350 | 228 | 54
COc1ccc(S(=O)(=O)N2CCN(C(=O)c3ccc(-c4ccccc4)cc3)CC2C(=O)NO)cc1 (stereo unspecified) | 23 | – | 931 | 43 | 0.9
COCCN(CCOC)C(=O)N1CCN(S(=O)(=O)c2ccc(Br)cc2)C(C(=O)NO)C1 (stereo unspecified) | 385 | 20 | 1130 | 49 | 3.2
CCCN(CC1CC1)C(=O)N1CCN(S(=O)(=O)c2ccc(OC)cc2)C(C(=O)NO)C1 (stereo unspecified) | 65 | – | 2090 | – | 1.1
COc1ccc(S(=O)(=O)N2CCN(C(=O)NCCc3ccccc3)CC2C(=O)NO)cc1 (stereo unspecified) | 27 | 3.6 | 824 | 70 | –

SMILES | IC50 [1] [nM] | IC50 [2] [nM] | IC50 [3] [nM] | IC50 [4] [nM] | IC50 [5] [nM]
COc1ccc(S(=O)(=O)N2CCN(C(=O)N(C)Cc3ccccc3)CC2C(=O)NO)cc1 (stereo unspecified) | 38 | – | – | 322 | 1.8
COc1ccc(S(=O)(=O)N2CCN(S(=O)(=O)c3sc(N)nc3C)CC2C(=O)NO)cc1 (stereo unspecified) | 2.5 | 2.1 | 1280 | 31 | 2
COc1ccc(S(=O)(=O)N2CCN(C(=S)NCc3ccccc3)CC2C(=O)NO)cc1 (stereo unspecified) | 41 | 6.6 | 401 | 68 | –
COc1ccc(S(=O)(=O)N2CCN(C(=O)NCc3ccccc3)CC2C(=O)NO)cc1 (stereo unspecified) | 17 | 3.8 | 416 | 99 | 2.4
COc1ccc(S(=O)(=O)N2CCN(C(=O)c3cccs3)CC2C(=O)NO)cc1 (stereo unspecified) | 15 | 1.3 | 710 | 68 | 1.9
COc1ccc(S(=O)(=O)N2CCN(C(=O)OCc3ccccc3)CC2C(=O)NO)cc1 (stereo unspecified) | – | 1.9 | 232 | 24 | 1.3
COc1ccc(S(=O)(=O)N2CCN(C(C)=O)CC2C(=O)NO)cc1 (stereo unspecified) | 18 | 1.8 | 821 | 73 | 1
CCOCCCOC(=O)N1CCN(S(=O)(=O)c2ccc(OC)cc2)C(C(=O)NO)C1 (stereo unspecified) | 5.3 | 0.6 | 483 | 22 | 0.7
COc1ccc(S(=O)(=O)N2CCN(C(=O)OCc3cccnc3)CC2C(=O)NO)cc1 (stereo unspecified) | 8.9 | 1.9 | 502 | 18 | 1
COc1ccc(S(=O)(=O)N2CCN(C(=O)COc3ccccc3)CC2C(=O)NO)cc1 (stereo unspecified) | 9.5 | 3 | 908 | 92 | –
COc1ccc(S(=O)(=O)N2CCN(C(=O)N3CCN(C)CC3)CC2C(=O)NO)cc1 (stereo unspecified) | 114 | 5 | 2690 | 354 | 4.1
COc1ccc(S(=O)(=O)N2CCN(C(=O)c3snnc3C)CC2C(=O)NO)cc1 (stereo unspecified) | 173 | 17 | 6090 | 1060 | 21
COc1ccc(S(=O)(=O)N2CCN(C(=O)N3CCCCCC3)CC2C(=O)NO)cc1 (stereo unspecified) | 54 | – | 2690 | 158 | 2.9
COc1ccc(S(=O)(=O)N2CCN(C(=O)OC(C)(C)C)CC2C(=O)NO)cc1 (stereo unspecified) | 60 | 2.3 | 1460 | 81 | –
COc1ccc(S(=O)(=O)N2CCN(C(=O)C3CCCCC3)CC2C(=O)NO)cc1 (stereo unspecified) | 27 | 1.8 | 2170 | 219 | 1.5
COc1ccc(S(=O)(=O)N2CCN(C(=O)Nc3cccc(OC)c3)CC2C(=O)NO)cc1 (stereo unspecified) | 13 | 4.1 | 1100 | 80 | 2.8
COc1ccc(S(=O)(=O)N2CCN(C(=O)c3c(-c4ccccc4)noc3C)CC2C(=O)NO)cc1 (stereo unspecified) | 410 | 22 | 22100 | 1320 | 27
COc1ccc(S(=O)(=O)N2CCN(C(=O)c3ccccc3)CC2C(=O)NO)cc1 (stereo unspecified) | 66 | – | 1520 | 81 | –
COc1ccc(S(=O)(=O)N2CCN(c3nc(-c4ccccc4)cs3)CC2C(=O)NO)cc1 (stereo unspecified) | 11 | 28 | 3290 | 325 | –
COc1ccc(S(=O)(=O)N2CCN(C(=O)c3ccno3)CC2C(=O)NO)cc1 (stereo unspecified) | 147 | – | – | 62 | –
